Source: publication PMC5616077 (Toxicology Reports, 2016)
“Also recorded” adds a separate entry of the source.

How the values were obtained:
[1] = system: HaCaT WT cells; experiment: Targeted metabolomics; type: cell-based, human; settings: 48 h; for change of Gln level vs control (in words) / change of PCaa_C36:2 level vs control (in words) / C4:1 concentration / C4 concentration / C6 (C4:1-DC) concentration / C10:2 concentration / C12-DC concentration / C12:1 concentration / C18:1-OH concentration / C18:2 concentration / Gln concentration / PCaa_C32:2 concentration / PCaa_C36:2 concentration / PCae_C32:1 concentration / PCae_C34:2 concentration / PCae_C34:3 concentration / PCae_C36:2 concentration / PCae_C36:3 concentration / PCae_C38:1 concentration / PCae_C38:2 concentration / PCae_C38:3 concentration / PCae_C38:4 concentration / PCae_C40:4 concentration / PCae_C40:5 concentration / SM_C16:1 concentration / alpha-AAA concentration / change of alpha-AAA level vs control (in words) / change of carnitines (e.g. C18:2) vs control (in words): BAP 1 μM, DALP 0.01 μM; for change of Gln level vs control (in words) / change of PCaa_C36:2 level vs control (in words) / C4:1 concentration / C4 concentration / C6 (C4:1-DC) concentration / C10:2 concentration / C12-DC concentration / C12:1 concentration / C18:1-OH concentration / C18:2 concentration / Gln concentration / PCaa_C32:2 concentration / PCaa_C36:2 concentration / PCae_C32:1 concentration / PCae_C34:2 concentration / PCae_C34:3 concentration / PCae_C36:2 concentration / PCae_C36:3 concentration / PCae_C38:1 concentration / PCae_C38:2 concentration / PCae_C38:3 concentration / PCae_C38:4 concentration / PCae_C40:4 concentration / PCae_C40:5 concentration / SM_C16:1 concentration / alpha-AAA concentration: CRY 1 μM; for C4:1 concentration / C4 concentration / C6 (C4:1-DC) concentration / C10:2 concentration / C12-DC concentration / C12:1 concentration / C18:1-OH concentration / C18:2 concentration / Gln concentration / PCaa_C32:2 concentration / PCaa_C36:2 concentration / PCae_C32:1 concentration / PCae_C34:2 concentration / PCae_C34:3 concentration / PCae_C36:2 concentration / PCae_C36:3 concentration / PCae_C38:1 concentration / PCae_C38:2 concentration / PCae_C38:3 concentration / PCae_C38:4 concentration / PCae_C40:4 concentration / PCae_C40:5 concentration / SM_C16:1 concentration / alpha-AAA concentration: mean ± SD
Summary of the method: (§1)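 Cells in DMEM with 10% FCS were seeded at 1 × 10^5 cells/mL and exposed 24 h later for 48 h, 4 replicates; vehicle controls got 0.1% DMSO. Cells were washed with ice-cold 155 mM ammonium formate pH 7.4, pelleted, weighed and snap-frozen. Extracts went on the p180 kit with isotope-labelled standards, phenylisothiocyanate derivatisation and 5 mM ammonium acetate/methanol extraction. Read by LC–MS/MS (positive) and FIA-MS/MS (±), MRM; μM normalised to pellet weight.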

[2] = system: HaCaT AHR-KD cells; experiment: Targeted metabolomics; type: cell-based, human; settings: 48 h
Summary of the method: as §1

[3] = MTT assay; type: cell-based, human; settings: human, HaCaT wild-type (WT) cells; for EC50 at 48 h: calculated EC50 (cytotoxicity, viability), HaCaT WT, MTT
[4] = system: HaCaT WT cells; experiment: Enzymatic determination of glutamine; type: cell-based, human; settings: 48 h, BAP 1 μM, CRY 1 μM, DALP 0.01 μM
[5] = system: CYP1B1; experiment: Western blot, protein level; type: cell-based, human; settings: HaCaT WT, 24 h and 48 h
[6] = system: CYP1A1; experiment: Western blot, protein level; type: cell-based, human; settings: HaCaT WT, 24 h and 48 h
[7] = system: HaCaT WT cells; experiment: MTT assay; type: cell-based, human; settings: HaCaT WT, 48 h, up to 20 μM
[8] = system: CYP1A1; experiment: Real-time PCR, AHR target gene induction; type: cell-based, human; settings: for CYP1A1 mRNA induction (in words): 24 h, BAP/CRY 0.1-3.5 μM
[9] = system: HaCaT AHR-KD cells; experiment: MTT assay; type: cell-based, human; settings: HaCaT AHR-KD, 48 h, up to 20 μM
[10] = system: CYP1B1; experiment: Real-time PCR, AHR target gene induction; type: cell-based, human; settings: for CYP1B1 mRNA induction (in words): 24 h
[11] = system: carnitine palmitoyltransferase 1 (CPT1); settings: liver of rats upon treatment; ref [55], [56]; cited from earlier work
[12] = MTT assay; type: cell-based, human; settings: human, HaCaT AHR knockdown (AHR-KD) cells
[13] = HaCaT cells, 2 and 8 h, up to 1 μM, data not shown

c1ccc2c(c1)cc1ccc3cccc4ccc2c1c34 [BAP, benzo[a]pyrene]
change of Gln level vs control (in words) [1]: strongly lowered | change of PCaa_C36:2 level vs control (in words) [1]: increased | C4:1 concentration [1]: 1.1 ± 0.1 nmol/g pellet weight | C4 concentration [1]: 2.5 ± 0.3 nmol/g pellet weight | C6 (C4:1-DC) concentration [1]: 2.3 ± 0.2 nmol/g pellet weight | C10:2 concentration [1]: 1.0 ± 0.1 nmol/g pellet weight | C12-DC concentration [1]: 3.8 ± 0.2 nmol/g pellet weight | C12:1 concentration [1]: 1.2 ± 0.1 nmol/g pellet weight | C18:1-OH concentration [1]: 0.9 ± 0.1 nmol/g pellet weight | C18:2 concentration [1]: 1.0 ± 0.1 nmol/g pellet weight | Gln concentration [1]: 77.1 ± 18.2 nmol/g pellet weight | PCaa_C32:2 concentration [1]: 103.6 ± 11.5 nmol/g pellet weight | PCaa_C36:2 concentration [1]: 2039.2 ± 198.8 nmol/g pellet weight | PCae_C32:1 concentration [1]: 198.8 ± 17.1 nmol/g pellet weight | PCae_C34:2 concentration [1]: 238.2 ± 23.8 nmol/g pellet weight | PCae_C34:3 concentration [1]: 26.8 ± 3.1 nmol/g pellet weight | PCae_C36:2 concentration [1]: 354.1 ± 28.2 nmol/g pellet weight | PCae_C36:3 concentration [1]: 108.6 ± 10.5 nmol/g pellet weight | PCae_C38:1 concentration [1]: 29.7 ± 2.2 nmol/g pellet weight | PCae_C38:2 concentration [1]: 74.9 ± 6.3 nmol/g pellet weight | PCae_C38:3 concentration [1]: 33.8 ± 3.9 nmol/g pellet weight | PCae_C38:4 concentration [1]: 69.0 ± 7.3 nmol/g pellet weight | PCae_C40:4 concentration [1]: 11.7 ± 1.5 nmol/g pellet weight | PCae_C40:5 concentration [1]: 30.0 ± 2.5 nmol/g pellet weight | SM_C16:1 concentration [1]: 35.3 ± 3.4 nmol/g pellet weight | alpha-AAA concentration [1]: 5.7 ± 1.8 nmol/g pellet weight | change of alpha-AAA level vs control (in words) [1]: strong down-regulation | change of carnitines (e.g. C18:2) vs control (in words) [1]: strong up-regulation | change of Gln level vs control (in words) ([2]; BAP 1 μM, CRY 1 μM, DALP 0.01 μM): decreased | viability at 48 h, 20 µM [3]: ~80%

c1ccc2c(c1)cc1ccc3cccc4c5ccccc5c2c1c34 [DALP, dibenzo[a,l]pyrene]
relative Gln level, enzymatic assay (in words) [4]: downregulated approximately two-fold | CYP1B1 protein induction (in words) [5]: no induction | change of Gln level vs control (in words) [1]: strongly lowered | change of PCaa_C36:2 level vs control (in words) [1]: measurable but insignificant decrease | C4:1 concentration [1]: 1.3 ± 0.1 nmol/g pellet weight | C4 concentration [1]: 2.9 ± 0.3 nmol/g pellet weight | C6 (C4:1-DC) concentration [1]: 2.5 ± 0.2 nmol/g pellet weight | C10:2 concentration [1]: 1.1 ± 0.1 nmol/g pellet weight | C12-DC concentration [1]: 4.2 ± 0.2 nmol/g pellet weight | C12:1 concentration [1]: 1.4 ± 0.1 nmol/g pellet weight | C18:1-OH concentration [1]: 1.0 ± 0.0 nmol/g pellet weight | C18:2 concentration [1]: 1.1 ± 0.1 nmol/g pellet weight | Gln concentration [1]: 65.7 ± 23.9 nmol/g pellet weight | PCaa_C32:2 concentration [1]: 81.9 ± 9.5 nmol/g pellet weight | PCaa_C36:2 concentration [1]: 1417.7 ± 173.7 nmol/g pellet weight | PCae_C32:1 concentration [1]: 164.7 ± 17.4 nmol/g pellet weight | PCae_C34:2 concentration [1]: 170.7 ± 25.4 nmol/g pellet weight | PCae_C34:3 concentration [1]: 20.8 ± 3.3 nmol/g pellet weight | PCae_C36:2 concentration [1]: 235.3 ± 25.3 nmol/g pellet weight | PCae_C36:3 concentration [1]: 65.2 ± 8.9 nmol/g pellet weight | PCae_C38:1 concentration [1]: 18.7 ± 1.2 nmol/g pellet weight | PCae_C38:2 concentration [1]: 50.7 ± 5.2 nmol/g pellet weight | PCae_C38:3 concentration [1]: 18.5 ± 1.8 nmol/g pellet weight | PCae_C38:4 concentration [1]: 38.1 ± 4.0 nmol/g pellet weight | PCae_C40:4 concentration [1]: 7.6 ± 0.5 nmol/g pellet weight | PCae_C40:5 concentration [1]: 16.5 ± 1.5 nmol/g pellet weight | SM_C16:1 concentration [1]: 25.5 ± 2.1 nmol/g pellet weight | alpha-AAA concentration [1]: 2.0 ± 1.1 nmol/g pellet weight | change of alpha-AAA level vs control (in words) [1]: strong down-regulation | change of carnitines (e.g. C18:2) vs control (in words) [1]: strong up-regulation | CYP1A1 protein induction (in words) [6]: no induction | metabolite levels vs control (in words) ([2]; 0.01 μM): remained virtually unaffected | EC50 at 48 h [3]: 0.035 µM | cytotoxicity / cell viability (in words) [7]: enhanced cytotoxicity; also recorded: very strong cytotoxicity | CYP1A1 mRNA induction (in words) ([8]; HaCaT WT, DALP 0.01-0.03 μM): only weakly increased | CYP1A1 mRNA induction at earlier time-points (in words) [8, 13]: no significant induction | cytotoxicity / cell viability (in words) [9]: remained unaffected | CYP1B1 mRNA induction at earlier time-points (in words) [10, 13]: no significant induction

Clc1cc2c(cc1Cl)Oc1cc(Cl)c(Cl)cc1O2 [TCDD, 2,3,7,8-tetrachlorodibenzo-p-dioxin]
increase of carnitine palmitoyltransferase 1 (CPT1) [11]: more than 3 fold

c1ccc2c(c1)ccc1c3ccccc3ccc21 [CRY, chrysene]
relative Gln level, enzymatic assay (in words) [4]: could not confirm the effect | CYP1B1 protein induction (in words) [5]: moderate induction | SM, AC, LPC and BA concentrations vs control (in words) ([1]; 1 μM): remained completely unaffected | change of Gln level vs control (in words) [1]: weakly | change of PCaa_C36:2 level vs control (in words) [1]: increased | C4:1 concentration [1]: 0.9 ± 0.2 nmol/g pellet weight | C4 concentration [1]: 2.3 ± 0.5 nmol/g pellet weight | C6 (C4:1-DC) concentration [1]: 1.9 ± 0.3 nmol/g pellet weight | C10:2 concentration [1]: 0.9 ± 0.1 nmol/g pellet weight | C12-DC concentration [1]: 3.3 ± 0.6 nmol/g pellet weight | C12:1 concentration [1]: 1.0 ± 0.2 nmol/g pellet weight | C18:1-OH concentration [1]: 0.8 ± 0.1 nmol/g pellet weight | C18:2 concentration [1]: 0.8 ± 0.1 nmol/g pellet weight | Gln concentration [1]: 114.3 ± 12.8 nmol/g pellet weight | PCaa_C32:2 concentration [1]: 127.8 ± 17.3 nmol/g pellet weight | PCaa_C36:2 concentration [1]: 2097.1 ± 262.1 nmol/g pellet weight | PCae_C32:1 concentration [1]: 231.2 ± 36.0 nmol/g pellet weight | PCae_C34:2 concentration [1]: 275.4 ± 48.2 nmol/g pellet weight | PCae_C34:3 concentration [1]: 29.7 ± 5.0 nmol/g pellet weight | PCae_C36:2 concentration [1]: 385.0 ± 53.6 nmol/g pellet weight | PCae_C36:3 concentration [1]: 120.5 ± 17.9 nmol/g pellet weight | PCae_C38:1 concentration [1]: 29.9 ± 5.0 nmol/g pellet weight | PCae_C38:2 concentration [1]: 78.0 ± 13.3 nmol/g pellet weight | PCae_C38:3 concentration [1]: 34.7 ± 5.8 nmol/g pellet weight | PCae_C38:4 concentration [1]: 70.5 ± 9.1 nmol/g pellet weight | PCae_C40:4 concentration [1]: 12.8 ± 2.0 nmol/g pellet weight | PCae_C40:5 concentration [1]: 33.3 ± 4.2 nmol/g pellet weight | SM_C16:1 concentration [1]: 35.0 ± 3.8 nmol/g pellet weight | alpha-AAA concentration [1]: 14.2 ± 3.8 nmol/g pellet weight | CYP1A1 protein induction (in words) [6]: moderate induction | EC50 at 48 h [3]: 3.8 µM | cytotoxicity / cell viability (in words) [7]: strong cytotoxic effects | CYP1A1 mRNA induction (in words) ([8]; HaCaT AHR-KD): no significant induction | CYP1A1 mRNA induction (in words) ([8]; HaCaT WT, DALP 0.01-0.03 μM): inducing both genes in WT cells but less strongly | cytotoxicity / cell viability (in words) [9]: strong cytotoxic effects | EC50 at 48 h [12]: 2 µM | CYP1B1 mRNA induction (in words) ([10]; HaCaT AHR-KD, CRY 0.1-3.5 μM): no significant induction | CYP1B1 mRNA induction (in words) ([10]; HaCaT WT, BAP/CRY 0.1-3.5 μM, DALP 0.01-0.03 μM): inducing both genes in WT cells but less strongly
